One experiment concerns the target T1, Adenosine receptor A1 (Homo sapiens, UniProt P30542).
T1 sequence (P30542 whole entry): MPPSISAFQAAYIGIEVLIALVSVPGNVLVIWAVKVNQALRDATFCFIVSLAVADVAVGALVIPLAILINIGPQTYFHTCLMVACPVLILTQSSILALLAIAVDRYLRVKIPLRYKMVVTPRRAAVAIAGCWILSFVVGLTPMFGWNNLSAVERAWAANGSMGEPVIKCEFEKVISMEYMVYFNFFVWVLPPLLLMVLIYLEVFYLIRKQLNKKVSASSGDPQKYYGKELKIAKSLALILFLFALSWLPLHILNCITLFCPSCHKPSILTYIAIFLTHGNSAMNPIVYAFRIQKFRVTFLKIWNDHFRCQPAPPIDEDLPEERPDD
Briefly: Displacement of [3H]CCPA from human adenosine A1 receptor expressed in CHO cells. The class given is cell-based.

The target of experiment [1] is T2, Adenosine receptor A2a (Homo sapiens, UniProt P29274). The experiment can be described thus: Displacement of [3H]CGS-21680 from human adenosine A2A receptor expressed in HEK293 cells. Type of experiment: cell-based. (Displacement assays read how much labelled ligand stays bound in the presence of the test substance.)
Experiment [2] concerns the target T3, Adenosine receptor A2b (Homo sapiens) (UniProt P29275).
T3 sequence (whole entry): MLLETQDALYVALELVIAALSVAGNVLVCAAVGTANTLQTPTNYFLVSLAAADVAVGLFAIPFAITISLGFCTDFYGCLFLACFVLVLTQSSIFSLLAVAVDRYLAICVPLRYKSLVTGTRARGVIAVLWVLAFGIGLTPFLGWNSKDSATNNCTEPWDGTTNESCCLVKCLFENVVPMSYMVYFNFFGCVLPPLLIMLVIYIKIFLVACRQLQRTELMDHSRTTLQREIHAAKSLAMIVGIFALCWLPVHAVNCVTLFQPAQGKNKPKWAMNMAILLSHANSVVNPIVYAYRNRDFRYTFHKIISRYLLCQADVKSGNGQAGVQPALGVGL
Briefly: Agonist activity human adenosine A2B receptor expressed in CHO cells assessed as stimulation of adenylate cyclase relative to NECA. The class given is functional, cell-based. Summed up:
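Stably transfected CHO cells; cAMP accumulation by enzyme immunoassay kit. Relative potency computed as pEC50(compound) minus pEC50(NECA) determined in the same publication.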

A further experiment addresses T4, Adenosine receptor A2b (Homo sapiens, UniProt P29275).
T4 sequence (P29275 whole entry): T3 sequence (whole entry)
Briefly: Agonist activity at human adenosine A2B receptor expressed in CHO cells assessed as stimulation of adenylate cyclase. Type of experiment: functional, cell-based. An outline of the steps:
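Stably transfected CHO cells; cAMP accumulation quantified by enzyme immunoassay kit per manufacturer's manual; EC50 derived.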

The target in experiment [3] is T2, Adenosine receptor A2a. The experiment can be described thus: Displacement of [3H]CGS-21680 from human adenosine A2A receptor expressed in HEK293 cells at 10 uM. Type of experiment: cell-based. Summed up:
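HEK293 membranes expressing receptor; [3H]CGS21680 final 10 nM in 50 mM Tris-HCl pH 7.4, 10 mM MgCl2, 1 h at 25 °C; nonspecific defined by 10 μM NECA; filtration, scintillation counting; percent displacement recorded at single 10 μM concentration.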

For experiment [4], the target named is T5, Adenosine receptor A1 (Homo sapiens) (UniProt P30542).
T5 sequence (whole entry): T1 sequence (P30542 whole entry)
Briefly: Displacement of [3H]CCPA from human adenosine A1 receptor expressed in CHO cells at 10 uM. The class given is cell-based. Summed up: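 CHO membranes expressing receptor; [3H]CCPA final 1.0 nM, Tris-HCl 50 mM pH 7.4 with 10 mM MgCl2, 1 h at 25 °C; nonspecific with 10 μM NECA; filtration and scintillation counting; percent displacement at single 10 μM test concentration.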

Broadly, the Ki is the dissociation constant of the complex between target and ligand, obtained from inhibition or displacement. Higher therefore signals weaker binding. One may read the EC50 as the concentration needed to bring the measured effect to its halfway point.

T2 sequence (P29274 whole entry): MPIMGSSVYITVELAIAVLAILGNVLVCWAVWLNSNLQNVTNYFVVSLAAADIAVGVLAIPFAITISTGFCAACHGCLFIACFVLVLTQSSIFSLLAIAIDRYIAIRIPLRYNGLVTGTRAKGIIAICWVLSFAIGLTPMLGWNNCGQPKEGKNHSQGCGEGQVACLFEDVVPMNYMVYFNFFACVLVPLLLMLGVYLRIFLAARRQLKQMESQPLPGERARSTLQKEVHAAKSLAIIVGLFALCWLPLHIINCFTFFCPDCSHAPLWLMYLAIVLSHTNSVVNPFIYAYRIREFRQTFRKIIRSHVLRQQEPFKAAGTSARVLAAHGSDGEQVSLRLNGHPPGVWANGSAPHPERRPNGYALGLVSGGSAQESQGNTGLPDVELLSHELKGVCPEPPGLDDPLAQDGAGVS

As to `O=C(COc1ccc(Nc2nc(OCCc3c[nH]c4cc(Br)ccc34)nc3c2ncn3[C@@H]2O[C@H](CO)[C@@H](O)[C@H]2O)cc1)Nc1ccccc1`, the Ki at Adenosine receptor A1 was found to be 370 nM; on Adenosine receptor A2a [1] it was 1150 nM. In addition, in experiment [2], the Activity was -0.0092. Further, on Adenosine receptor A2b, the EC50 was 143 nM. For the compound `NNc1nc(OCCc2c[nH]c3cc(Br)ccc23)nc2c1ncn2[C@@H]1O[C@H](CO)[C@@H](O)[C@H]1O`, the Ki amounted to 350 nM on Adenosine receptor A1 and 2050 nM on Adenosine receptor A2a [1]. Also, the Activity in experiment [2] is -0.0944. Further, the EC50 on Adenosine receptor A2b was found to be 174 nM. At Adenosine receptor A1, `O=C(COc1ccc(Nc2nc(OCCc3c[nH]c4cc(Br)ccc34)nc3c2ncn3[C@@H]2O[C@H](CO)[C@@H](O)[C@H]2O)cc1)N1CCCC1` showed a Ki of 420 nM. Also, the Activity was 46% at Adenosine receptor A2a [3] and -0.838 in experiment [2]. For the same compound, the EC50 on Adenosine receptor A2b is 965 nM. `O=C(NNc1nc(OCCc2c[nH]c3cc(Br)ccc23)nc2c1ncn2[C@@H]1O[C@H](CO)[C@@H](O)[C@H]1O)c1ccco1`: the Activity in experiment [4] was 29%; on Adenosine receptor A2a [3], 40%; in experiment [2] it was -0.315. Also, the EC50 on Adenosine receptor A2b was determined as 289 nM. For the compound `CCNC(=O)[C@H]1O[C@@H](n2cnc3c(NNC(=O)Cc4cccs4)nc(Cl)nc32)[C@H](O)[C@@H]1O`, the Activity in experiment [2] was -0.576.

Take `CCNC(=O)[C@H]1O[C@@H](n2cnc3c(Nc4ccc(OCC(=O)Nc5ccc(Cl)cc5)cc4)ncnc32)[C@H](O)[C@@H]1O`: the Activity in experiment [2] is 1.1.

As for `CCNC(=O)[C@H]1O[C@@H](n2cnc3c(Nc4ccc(OCC(=O)Nc5ccc(F)cc5)cc4)ncnc32)[C@H](O)[C@@H]1O`, in experiment [2], the Activity was 1.01.

For `CCNC(=O)[C@H]1O[C@@H](n2cnc3c(Nc4ccc(OCC(=O)Nc5ccc(OC)cc5)cc4)ncnc32)[C@H](O)[C@@H]1O`, the Activity in experiment [2] came out at 0.68.

Consider `CCCCC#Cc1nc(NCC)c2ncn([C@@H]3O[C@H](CO)[C@@H](O)[C@H]3O)c2n1`, for which the Activity in experiment [2] was -1.62. On the same count and under the same terms, next, `CCNC(=O)[C@H]1O[C@@H](n2cnc3c(NNC(=O)c4ccco4)nc(Cl)nc32)[C@H](O)[C@@H]1O`: -0.118; `CCNc1nc(C#C[C@@H](O)c2ccccc2)nc2c1ncn2[C@@H]1O[C@H](CO)[C@@H](O)[C@H]1O`: 0.517.

Regarding `CCNC(=O)[C@H]1O[C@@H](n2cnc3c(NNC(=O)c4ccc(C)o4)ncnc32)[C@H](O)[C@@H]1O`, the Activity in experiment [2] was -0.152. In the case of `Nc1nc(OCCc2cccs2)nc2c1ncn2[C@@H]1O[C@H](CO)[C@@H](O)[C@H]1O`, the Activity in experiment [2] is -1.1. On to `CCNC(=O)[C@H]1O[C@@H](n2cnc3c(Nc4ccc(OCC(=O)Nc5ccc(C(C)(C)C)cc5)cc4)ncnc32)[C@H](O)[C@@H]1O`, for which the Activity in experiment [2] was found to be 0.976. Still for that read-out and setting: next, `CCNC(=O)[C@H]1O[C@@H](n2cnc3c(Nc4ccc(OCC(=O)NC5CCCCC5)cc4)ncnc32)[C@H](O)[C@@H]1O`: -0.308; `Nc1nc(OCCc2cccc3ccccc23)nc2c1ncn2[C@@H]1O[C@H](CO)[C@@H](O)[C@H]1O`: -1.01; `CCNC(=O)[C@H]1O[C@@H](n2cnc3c(Nc4ccc(OCC(=O)Nc5ccncc5)cc4)ncnc32)[C@H](O)[C@@H]1O`: 0.681. Turning to `CCNC(=O)[C@H]1O[C@@H](n2cnc3c(Nc4ccc(OCC(=O)Nc5ccc(OC)c(OC)c5)cc4)ncnc32)[C@H](O)[C@@H]1O`, the Activity in experiment [2] came out at 0.533. On the same count and under the same terms, next, `CCCCC#Cc1nc(N)c2ncn([C@@H]3O[C@H](CO)[C@@H](O)[C@H]3O)c2n1`: -1.62. Same read-out and setting: then `CCNC(=O)[C@H]1O[C@@H](n2cnc3c(NNC(=O)c4ccc(Br)o4)ncnc32)[C@H](O)[C@@H]1O`, with -0.363. Take `CCNC(=O)[C@H]1O[C@@H](n2cnc3c(N)nc(OCCc4c[nH]c5ccccc45)nc32)[C@H](O)[C@@H]1O`: the Activity in experiment [2] was -0.849. Same read-out and setting: then `CCNC(=O)[C@H]1O[C@@H](n2cnc3c(Nc4ccc(OCC(=O)Nc5ccc(I)cc5)cc4)ncnc32)[C@H](O)[C@@H]1O`, with 0.71; and `CCNC(=O)[C@H]1O[C@@H](n2cnc3c(Nc4ccc(OCC(=O)Nc5ccccc5)cc4)nc(Cl)nc32)[C@H](O)[C@@H]1O`, with 0.561; and `CCNC(=O)[C@H]1O[C@@H](n2cnc3c(Nc4ccc(OCC(=O)Nc5ccc(OC)cc5)cc4)nc(Cl)nc32)[C@H](O)[C@@H]1O`, with -0.366.
